Experimental data from paper PMC5488126 (CPT: Pharmacometrics & Systems Pharmacology, 2017).

Tests used:
circulating platelets = assay: Rat platelet count study fitted to myelosuppression model; type: in vivo, Han Wistar rat; conditions: for platelet changes in rat: oral
[1] = Rat PK model of AZD5153 plasma concentrations; type: in vivo, Han Wistar rat; conditions: oral, population typical estimate (RSE), estimated from observed data
Outline: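 Female Han Wistar rats, 9–10 weeks old, were dosed orally in 0.5% hydroxymethylcellulose with 0.1% Tween80. Plasma was taken 2 h postdose on days 1, 4 and 7 and measured by LC-MS/MS. Data were fitted to a one-compartment model with first-order absorption, with ka and clearance fixed from a separate toxicology study and volume estimated. Fitting used FOCE-ELS and included between-subject variability.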

platelet counts [2] = conditions: human, BM dysfunction simulations
Outline: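 The Friberg platelet model was extended with a capacity term fr on the proliferating compartment. fr rose linearly from a baseline fraction of 0.65 (initial Circ0 61.2 ×10⁹/L) over recovery durations of 1 h and 10, 30, 100, 300 and 1,000 days. Runs used slope 0 (recovery only) or 0.45 with 300 mg q.d. for 98 days. Schedules compared over 300-day recovery were 300 mg q.d. continuous, b.i.d. 3 on 4 off, and q.d. 7 on 7 off. fr was also varied from 0.25 to 1.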

platelet counts [3] = assay: Simulation of human platelet counts with healthy BM; conditions: healthy simulations, converted from rat slope using fu
[4] = cited from earlier work

platelet changes in rat (circulating platelets; 0.1 mg/kg q.d.) | platelet changes in rat (circulating platelets; 1 mg/kg q.d.) | platelet changes in rat (circulating platelets; 1.5 mg/kg b.i.d. (3 on 4 off)) | slopeAZD5153 (circulating platelets; rat platelet PD model, total concentrations, population typical estimate (RSE)) | V [1] | Recovery +drug induced myelosuppression: slopeAZD5153 (platelet counts [2]) | slopeAZD5153 (platelet counts [3]) | Structure (SMILES) | frequency of severe TCP by pretreatment baseline ([4]; OTX015 phase 1 trial) | dose-limiting toxicity in patients ([4]; phase I, nonleukemia hematological malignancies)
negligible platelet changes | clear effects | clear effects | 0.09 (14) 1/(μmol/L) | 0.39 (16) L/kg | 0.45 1/(μmol/L) | 0.45 1/(μmol/L) | COc1nnc2ccc(N3CCC(c4ccc(OCCN5CCN(C)C(=O)[C@H]5C)cc4)CC3)nn12 [AZD5153, (3R)‐4‐[2‐[4‐[1‐(3‐methoxy‐[1,2,4]triazolo[4,3‐b]pyridazin‐6‐yl)‐4‐piperidyl]phenoxy]ethyl]‐1,3‐dimethyl‐piperazin‐2‐one] | – | –
– | – | – | – | – | – | – | Cc1sc2c(c1C)C(c1ccc(Cl)cc1)=N[C@@H](CC(=O)Nc1ccc(O)cc1)c1nnc(C)n1-2 [OTX015] | severe TCP was more frequent in patients with low platelet counts at pretreatment baseline | thrombocytopenia (TCP) as a dose‐limiting toxicity (DLT)
